# From PubChem
# SIRT5 block: blocks human SIRT5 desuccinylation of peptide | Purified SirT5, succinyl-peptide AMC, trypsin-coupled fluorescence | inhibition, % at 15 µM | AID 652115 | Q9NXA8 | hit rate 1.1% among 330,000; in the data active = inhibition above about 15%; inconclusive = no clear call, values can overlap the other calls
# CAL PDZ FP-1: inhibitors of human CAL PDZ peptide binding. hit rate 0.02% among 330,000. purified CAL PDZ, TMR-peptide fluorescence polarization, 1 h. Q9HD26. inhibition, % at 20 µM;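 active = highest replicate inhibition of at least 40%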;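 note: plate controls were DMSO neutral control wells for no effect and unlabeled competitor peptide control wells for full effect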
#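 Control set: unlabelled peptide and DMSO controls / Material: purified CerCALP PDZ construct / Timing: 1 h incubation at room temperature before polarization reading / Doses: 20 µM, one dose / Detection: fluorescence polarization (mP)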
# ERAP1 inh: inhibitors of human ERAP1 aminopeptidase; recombinant ERAP1, Leu-AMC fluorescence, 60 min; inhibition, % at 10.7 µM; Q9NZ08; AID 652197; hit rate 0.15% among 340,000;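 active = mean replicate inhibition of at least 30%, or all replicates individually reaching that 30% level; inactive = mean below 30% and not every replicate reaching it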;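 note: 0% = neutral control wells and 100% = L-leucinethiol positive control wells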
# CAL PDZ FP-2: inhibitors of human CAL PDZ peptide binding; purified CAL PDZ, TMR-peptide fluorescence polarization, 1 h; inhibition, % at 24.9 µM; hit rate 0.92% among 300,000;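 active = mean inhibition of at least 30% with at least half of replicates also reaching 30%; inconclusive = no clear call, values can overlap the other calls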;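 note: 0% = DMSO neutral control and 100% = excess unlabeled competitor peptide PRC23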
# DENV2 CPE rescue: DENV2-induced cell death inhibition. hit rate 1.7% among 350,000. DENV2-infected cells, cytopathic effect rescue, plate reader. CPE inhibition, % at 9.99 µM; in the data active = CPE inhibition above about 20%, passing the limit was not always enough; inconclusive = no clear call, values can overlap the other calls; tested in BHK-21 cells;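 note: 0% = median of neutral control wells and 100% = median of positive control wells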
# S100A4 MyoIIA: inhibitors of human S100A4 binding to myosin IIA peptide; P26447; S100A4/TAMRA-MyoIIA peptide fluorescence polarization; inhibition, % at 10.7 µM; hit rate 0.14% among 360,000; AID 652163;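 active = mean inhibition of at least 70% across replicates, with every replicate also reaching that level; inconclusive = mean inhibition reaches 70% but some replicates fall short; inactive = mean inhibition below 70%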
#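 Test system – S100A4 monomer (human) · Compound – single-point compound testing · Schedule – 5 min incubation before reading · Probe or stimulus – TAMRA-labelled myosin IIA heavy-chain peptide probe, 5 nM · Benchmarks – neutral control DMSO, positive control TFP · Medium – Calcium-containing HEPES buffer, pH 7.2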
# * hit, by the source's call; ? = inconclusive; . = no result given. Shown are actives, neighbours in structure and some others; about 2.9% of the full set was active somewhere.
SMILES,SIRT5 block,CAL PDZ FP-1,ERAP1 inh,CAL PDZ FP-2,DENV2 CPE rescue,S100A4 MyoIIA
CCN(CC)CCNC(=O)c1ccc(NC(=O)c2ccc(-n3cncn3)c([N+](=O)[O-])c2)cc1,-3.3,.,99.6*,.,4.4,2.3
COc1ccc(CN(C)CCCn2cnc3c(OCc4ccccc4)ncnc32)cc1,-1.3,-0.3,-0.9,-2.2,?,-1.2
Cc1cc(O)c(C(C)C)cc1NC(=O)c1ccccc1Cl,.,0.1,-1.2,-3.7,27.7*,-2.9
CCCCCCc1ccc(N2C[C@H](Cc3ccccc3)[C@@H](CC(=O)NCc3ccc(OC)cc3)C2=O)cc1,.,0.5,-1.8,-5.8,15.7,6.8
C[C@@H]1CN([C@H](C)CO)C(=O)c2cc(NC(=O)Nc3cccc4ccccc34)ccc2O[C@@H](C)CCCCO[C@@H]1CN(C)S(=O)(=O)c1cn(C)cn1,2.6,.,0.2,.,-2.9,-5.5
CCCNC(=O)Nc1ccc2c(c1)OC[C@H](C)N(C(=O)CC)C[C@H](C)[C@@H](OC)CN(C)C2=O,3.4,.,-0.4,.,31.4*,0.8
Cc1ccc(/C=C2\SC(=S)N(CCCC(=O)Nc3cccc(C(=O)O)c3)C2=O)cc1,-5.0,-1.8,-5.3,-5.0,85.0*,0.7
COc1ccc(S(=O)(=O)Nc2ccc3c(c2)C(=O)N([C@@H](C)CO)C[C@@H](C)[C@@H](CN(C)C)OCCCC[C@H](C)O3)cc1,-0.5,.,2.2,.,0.6,-1.3
C[C@@H]1CN([C@@H](C)CO)C(=O)c2cc(NC(=O)C3CC3)ccc2O[C@@H]1CN(C)S(=O)(=O)c1cn(C)cn1,25.0*,.,-3.3,.,8.1,-6.6
Cc1ccc2c(c1)C(=C(C#N)C#N)CCN2,2.2,-1.1,0.6,38.7*,7.4,11.7
CC(C)Cc1nnc(NC(=O)c2cc3c(s2)CCC3)s1,-3.5,-0.7,3.6,45.0*,-1.6,1.4
C[C@@H]1COC(=O)[C@H](Cc2ccc(F)cc2)C/C=C\C[C@@H](CC(=O)N[C@H](CO)Cc2ccccc2)C(=O)N1,.,-0.3,-3.0,0.2,40.8*,-3.2
CCCNC(=O)[C@H]1[C@H](CO)[C@H]2Cn3c(ccc(-c4ccc(OC)cc4)c3=O)[C@H]2N1CCC,16.5*,.,-1.3,.,13.4,16.7
O=C(Nc1nc2c(Br)cc(Br)cc2c(=O)s1)C1CCC1,-0.5,-0.5,-3.6,36.6*,-2.7,-1.3
Cc1ccc(C=C2SC(=S)N(CCCC(=O)Nc3cccc(C(=O)O)c3)C2=O)cc1,-7.1,.,.,.,-2.9,-1.8
Cc1noc(C)c1NC(=O)N(C)C[C@@H]1Oc2ccc(NS(=O)(=O)c3cn(C)cn3)cc2C(=O)N([C@H](C)CO)C[C@H]1C,4.9,.,0.0,.,-8.7,-7.4
CN(C)C(=O)c1cccc(-c2ccc3n(c2=O)C[C@@H]2[C@@H](CO)[C@H](C(=O)NCC4CC4)N[C@H]32)c1,-22.3,.,1.2,.,-1.1,2.4
COC(=O)C1C(O)=C(C=NCc2ccccc2)C(=O)CC1(C)C (centres undefined),.,-0.2,.,1.4,.,.
C[C@H]1CCCCO[C@@H](CN(C)Cc2ccc3c(c2)OCO3)[C@@H](C)CN([C@@H](C)CO)C(=O)c2cc(NC(=O)Nc3ccc4c(c3)OCO4)ccc2O1,4.8,.,-0.3,.,-21.6,-10.0
C[C@H]1CCCCO[C@H](CN(C)S(=O)(=O)c2ccc(Cl)cc2)[C@@H](C)CN([C@@H](C)CO)C(=O)c2cc(NS(=O)(=O)c3ccc(F)cc3)ccc2O1,23.5*,.,3.0,.,-0.5,-50.7
CCC(=O)Nc1cc(C(=O)OCc2ccc(C(=O)Oc3ccccc3)cc2)ccc1C,0.2,0.0,1.0,-6.2,82.0*,-1.5
CN1C(=O)c2cc(NC(=O)c3cccc(F)c3)ccc2OC[C@H]2O[C@H](CC(=O)NCC3CCCCC3)CC[C@@H]21,-0.5,.,0.3,.,12.5,-4.2
CC(C)NC(=O)N1[C@H](CO)[C@@H](c2ccccc2)C12CN(C(=O)CN(C)C)C2,1.5,.,-4.0,.,5.2,-5.8
NC(c1csc(Nc2ccc(C(=O)NCCO)cc2)n1)C1CCCCC1 (centres undefined),1.3,.,5.6,.,22.3*,-8.1
O=C(CC(F)(F)F)N1C[C@@H]2[C@H](c3ccccc31)[C@H](CO)N2C(=O)C1CCCC1,.,.,-0.6,.,21.0*,-8.8
C[C@H](CO)N1C[C@H](C)[C@H](CN(C)S(=O)(=O)c2cn(C)cn2)OCCCC[C@H](C)Oc2ccc(NS(=O)(=O)c3ccccc3)cc2C1=O,-0.8,.,3.1,.,-3.4,10.4
Cn1c(CN2CCCCC2)nc2cc(NC(=O)c3ccccc3Cl)ccc21,-1.2,0.4,1.6,.,2.5,-20.8
CC(=O)N1CC2(C1)[C@@H](c1ccc(-c3ccc(F)cc3)cc1)[C@@H](CO)N2C(C)=O,-4.8,.,0.8,.,78.2*,0.4
